# The source made the active and inactive calls. The rule behind the calls is not given here.
# Assays:
# [1] = tested on: Mycolicibacterium smegmatis; assay: Binding affinity to Mycobacterium smegmatis DprE1 Y321H mutant at 0.5 to 10000 nM up to 30 mins
# [2] = Inhibition of Mycobacterium smegmatis recombinant DprE1 using farnesylphosphoryl-beta-D-ribofuranose as substrate assessed as conversion of amplex red to resorufin after 30 mins; design: species or system Mycolicibacterium smegmatis
# Summary of the method: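 Msm DprE1 (thioredoxin-6His fusion of Msm Rv3790) at 75 nM, preincubated 30 min with 10 μM FAD. Buffer: 50 mM glycylglycine pH 8.5, 200 mM potassium glutamate, 0.002% Brij-35, 2% DMSO, 25 °C. Started with 300 μM farnesylphosphoryl-β-D-ribofuranose, 0.01 mg/mL HRP and 50 μM Amplex Red.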
# [3] = tested on: Mycobacterium tuberculosis; assay: Antimycobacterial activity against Mycobacterium tuberculosis H37Rv after 5 days by standard microdilution method; type: functional; conditions: 120 h
# [4] = tested on: Mycobacterium tuberculosis; assay: Antimycobacterial activity against Mycobacterium tuberculosis over expressing DprE1 after 5 days by standard microdilution method; type: functional; conditions: 120 h
# [5] = Inhibition of Mycobacterium smegmatis DprE1 Y321H mutant using farnesylphosphoryl-beta-D-ribofuranose as substrate assessed as conversion of amplex red to resorufin after 30 mins; design: species or system Mycolicibacterium smegmatis
# Summary of the method: (§1)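 Recombinant M. smegmatis DprE1 (thioredoxin-6His fusion), wild type or Y321H, 75 nM. Enzyme was preincubated 30 min in FAD assay mix: 50 mM glycylglycine pH 8.5, 200 mM potassium glutamate, 10 μM FAD, 0.002% Brij-35, 2% DMSO. Reaction was started with 300 μM farnesylphosphoryl-β-D-ribofuranose, 0.01 mg/mL HRP and 50 μM amplex red at 25 °C.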
# [6] = tested on: Mycolicibacterium smegmatis; assay: Binding affinity to Mycobacterium smegmatis recombinant DprE1 at 0.5 to 10000 nM up to 30 mins
# [7] = tested on: Mycolicibacterium smegmatis; assay: Ratio of IC50 for Mycobacterium smegmatis DprE1 Y321H mutant to IC50 for Mycobacterium smegmatis recombinant wild type DprE1; summary of the method: as §1
compound,measurement,setting,value
Cn1ncc(C(=O)N2[C@@H]3CC[C@H]2C[C@@H](Nc2cc(=O)[nH]c4ccc(F)cc24)C3)c1Cl,Activity,[1],Active
same,IC50,[2],30 nM
same,MIC,[3],0.39 µM
same,MIC,[4],6.25 µM
same,IC50,[5],550 nM
same,Activity,[6],Active
same,fold change (FC),[7],12
